In paper PMC2745912 (The Journal of neuroscience : the official journal of the …, 2009):

Columns and labels:
hABCG2 = molecular target: T1, hABCG2 (Homo sapiens, UniProt Q9UNQ0); type: cell-based; details: empty vector-transfected HEK293; 5 μM Aβ1-40; Hoechst 33342; data not shown
T1 sequence (Q9UNQ0 1-655): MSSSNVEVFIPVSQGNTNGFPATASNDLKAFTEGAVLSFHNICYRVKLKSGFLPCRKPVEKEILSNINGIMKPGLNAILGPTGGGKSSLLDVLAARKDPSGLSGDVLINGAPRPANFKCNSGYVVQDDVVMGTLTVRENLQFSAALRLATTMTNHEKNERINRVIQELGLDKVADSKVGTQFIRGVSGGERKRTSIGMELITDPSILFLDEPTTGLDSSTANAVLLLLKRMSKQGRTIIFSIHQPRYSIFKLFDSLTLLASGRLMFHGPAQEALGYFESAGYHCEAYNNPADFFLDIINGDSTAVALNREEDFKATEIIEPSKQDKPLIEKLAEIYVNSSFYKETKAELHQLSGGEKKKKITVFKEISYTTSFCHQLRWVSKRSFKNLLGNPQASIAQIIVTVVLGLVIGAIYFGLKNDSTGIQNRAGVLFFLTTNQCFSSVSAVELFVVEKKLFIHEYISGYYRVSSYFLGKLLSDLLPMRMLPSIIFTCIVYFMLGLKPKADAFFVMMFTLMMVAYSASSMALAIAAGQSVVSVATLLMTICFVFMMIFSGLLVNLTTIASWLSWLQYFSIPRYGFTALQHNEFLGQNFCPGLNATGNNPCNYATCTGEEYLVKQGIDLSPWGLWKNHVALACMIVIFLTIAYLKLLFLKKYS

Abcg2 [1] = molecular target: T2, Abcg2 (Mus musculus, UniProt Q7TMS5); type: in vivo
T2 sequence (Q7TMS5 1-657): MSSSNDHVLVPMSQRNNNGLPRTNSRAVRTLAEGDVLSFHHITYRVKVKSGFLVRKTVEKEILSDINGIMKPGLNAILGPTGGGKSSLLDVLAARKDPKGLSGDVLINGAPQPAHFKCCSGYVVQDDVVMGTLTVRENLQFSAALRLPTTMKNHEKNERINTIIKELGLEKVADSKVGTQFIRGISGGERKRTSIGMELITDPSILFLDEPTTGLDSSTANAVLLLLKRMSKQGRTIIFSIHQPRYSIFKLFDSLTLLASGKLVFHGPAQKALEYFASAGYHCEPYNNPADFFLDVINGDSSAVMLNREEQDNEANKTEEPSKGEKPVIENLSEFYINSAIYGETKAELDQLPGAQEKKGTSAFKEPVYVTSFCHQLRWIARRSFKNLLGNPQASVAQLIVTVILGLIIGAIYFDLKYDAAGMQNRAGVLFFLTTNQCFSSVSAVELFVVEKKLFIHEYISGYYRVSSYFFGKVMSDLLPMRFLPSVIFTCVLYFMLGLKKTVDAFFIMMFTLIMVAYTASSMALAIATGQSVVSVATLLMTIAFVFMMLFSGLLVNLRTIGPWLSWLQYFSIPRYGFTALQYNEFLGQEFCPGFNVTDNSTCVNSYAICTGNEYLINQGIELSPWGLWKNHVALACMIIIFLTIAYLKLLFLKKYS
Outline: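 Peptides were Cy5.5-labeled via NHS ester kit. Adult KO/wt pairs were matched for age, sex and weight and shaved under isoflurane. Pairs received equal labeled peptide (65 or 200 μg) by tail vein. Heads were imaged live (1.5 mm resolution) at 15 min and 2, 4, 6, 8 and/or 24 h. Brains were saline-perfused and scanned ex vivo (1 mm). Excitation: 670 nm pulsed laser diode, 80 MHz, 12 ps.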

Abcg2 [2] = molecular target: T2, Abcg2; type: in vivo; details: after intravenous injection; brain sections stained with 6E10
Outline: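 Mice received i.v. Cy5.5-labeled Aβ1–40 and underwent optical imaging, then saline perfusion. Brains were OCT-embedded and frozen-sectioned at 10 μm. Sections were immunostained with anti-Aβ 6E10 plus secondary antibody; control sections got secondary antibody only. Vessels were marked with fluorescein-labeled tomato lectin.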

ABCG2 expression in HBEC = test: ABCG2 expression in human brain endothelial cells; type: cell-based; details: 50 units of either cytokine; data not shown

Aβ1-40: Synthetic Aβ1-40 peptide purchased from Biopeptides Co., Inc
effect of Aβ1-40 peptides on drug uptake in empty vector-transfected cells (hABCG2): did not significantly affect
more peptide transported into the brain in the absence of Abcg2 (Abcg2 [1]; Abcg2 KO vs wt mice, i.v. injection of Cy5.5-labeled peptide): 20~37%

Cy5.5-labeled Aβ1-40: Synthetic Aβ1-40 labeled with fluorescent dye Cy5.5 using Cy5.5 Mono NHS ester kit
Aβ immunofluorescence in brains of Abcg2 KO mice compared to wt mice (Abcg2 [2]): strongly enhanced
brain fluorescence concentration, Abcg2 KO vs wt animals (Abcg2 [1]; 65 μg/mouse i.v., two pairs of mice, data not shown): comparatively higher

IL-1β: pro-inflammatory cytokine
ABCG2 expression in HBEC after cytokine (ABCG2 expression in HBEC): no changes in ABCG2 expression

TNF-α
ABCG2 expression in HBEC after cytokine (ABCG2 expression in HBEC): no changes in ABCG2 expression
